Measurements as given in ChEMBL document CHEMBL1154468, “Synthesis and evaluation of fluoroquinolone derivatives as substrate-based inhibitors of bacterial efflux pumps” (2008).
≈ marks a conversion by molar mass, not a printed value. Calls of active or inactive are those of the source. The calls are words filed in the database; no cut-off is given here.

How the values were obtained:
[1] = system: Staphylococcus aureus; test: Inhibition of MepA efflux pump in Staphylococcus aureus K2361 assessed as reduction of ethidium bromide efflux at 10 uM for 5 mins; settings: in the assay text read “K1758-A” for “K2361”
[2] = system: Staphylococcus aureus; test: Inhibition of MepA efflux pump in Staphylococcus aureus K2361 assessed as reduction of ethidium bromide efflux at 2 uM for 5 mins; settings: in the assay text read “K1758-A” for “K2361”
[3] = system: Staphylococcus aureus; test: Inhibition of MepA efflux pump in Staphylococcus aureus K2361 assessed as reduction of ethidium bromide efflux at 0.5 uM […]; settings: in the assay text read “K1758-A” for “K2361”
[4] = molecular target: T1, Quinolone resistance protein NorA (Staphylococcus aureus) (UniProt P0A0J7); test: Inhibition of NorA efflux pump in Staphylococcus aureus K2361 assessed as reduction of ethidium bromide efflux at 10 uM for 5 mins
T1 sequence (whole entry): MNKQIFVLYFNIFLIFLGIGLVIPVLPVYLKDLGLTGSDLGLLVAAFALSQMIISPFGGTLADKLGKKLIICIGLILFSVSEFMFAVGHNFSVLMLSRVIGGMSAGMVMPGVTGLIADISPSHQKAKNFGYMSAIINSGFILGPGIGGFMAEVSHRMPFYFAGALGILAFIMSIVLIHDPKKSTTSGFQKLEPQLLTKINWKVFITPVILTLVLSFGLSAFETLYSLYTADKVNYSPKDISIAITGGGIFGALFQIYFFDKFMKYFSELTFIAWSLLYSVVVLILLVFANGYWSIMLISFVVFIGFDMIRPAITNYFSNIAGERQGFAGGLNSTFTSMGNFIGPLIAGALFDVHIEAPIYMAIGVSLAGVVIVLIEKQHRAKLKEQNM

[5] = molecular target: T1, Quinolone resistance protein NorA (Staphylococcus aureus); test: Inhibition of NorA efflux pump in Staphylococcus aureus K2361 assessed as reduction of ethidium bromide efflux at 2 uM for 5 mins
[6] = molecular target: T1, Quinolone resistance protein NorA (Staphylococcus aureus); test: Inhibition of NorA efflux pump in Staphylococcus aureus K2361 assessed as reduction of ethidium bromide efflux at 0.5 uM […]
[7] = system: Staphylococcus aureus; test: Antibacterial activity against Staphylococcus aureus K1758-P by broth microdilution technique; assay type: functional
In short: (§1)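 S. aureus K1758-P is the susceptible control for K1758-A, a K1758-background strain carrying a constructed plasmid for mepA overexpression. MIC was determined on both.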

[8] = system: Staphylococcus aureus; test: Antibacterial activity against Staphylococcus aureus K2361 overexpressing norA by broth microdilution technique; assay type: functional
In short: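 MIC assessed on norA-overexpressing S. aureus K2361, paired with K1902 as its susceptible control.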

[9] = system: Staphylococcus aureus; test: Antibacterial activity against Staphylococcus aureus K1902 by broth microdilution technique; assay type: functional
[10] = system: Pseudomonas aeruginosa; test: Antibacterial activity against Pseudomonas aeruginosa K1536 overexpressing mexCD by broth microdilution technique; assay type: functional
In short: (§2)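 MIC tested on P. aeruginosa PAO1, the susceptible control, and on its derivatives OCR1 (mexAB overexpresser) and K1536 (mexCD overexpresser).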

[11] = system: Pseudomonas aeruginosa; test: Antibacterial activity against Pseudomonas aeruginosa OCR1 overexpressing mexAB by broth microdilution technique; assay type: functional; in short: as §2
[12] = system: Pseudomonas aeruginosa; test: Antibacterial activity against Pseudomonas aeruginosa PAO1 by broth microdilution technique; assay type: functional; in short: as §2
[13] = system: Escherichia coli; test: Antibacterial activity against Escherichia coli AG102 overexpressing acrAB by broth microdilution technique; assay type: functional
In short: (§3)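 MIC determined against E. coli AG102, an acrAB overexpresser, alongside its susceptible parental control AG100.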

[14] = system: Escherichia coli; test: Antibacterial activity against Escherichia coli AG100 by broth microdilution technique; assay type: functional; in short: as §3
[15] = system: Staphylococcus aureus; test: Inhibition of MepA efflux pump in Staphylococcus aureus K2361 assessed as reduction of ethidium bromide efflux at 30 uM for 5 mins; settings: in the assay text read “K1758-A” for “K2361”
[16] = molecular target: T1, Quinolone resistance protein NorA (Staphylococcus aureus); settings: 30 uM
[17] = system: Staphylococcus aureus; test: Antibacterial activity against Staphylococcus aureus K1758-A overexpressing mepA by broth microdilution technique; assay type: functional; in short: as §1
[18] = system: Staphylococcus aureus; test: Antibacterial activity against ciprofloxacin-resistant Staphylococcus aureus at > 100 ug/ml by broth microdilution technique; assay type: functional, organism-based
[19] = molecular target: T1, Quinolone resistance protein NorA (Staphylococcus aureus); test: Inhibition of NorA efflux pump in Staphylococcus aureus K2361 assessed as reduction of ethidium bromide efflux for 5 mins
[20] = system: Staphylococcus aureus; test: Inhibition of MepA efflux pump in Staphylococcus aureus […] assessed as reduction of ethidium bromide efflux for 5 mins

Structure (SMILES) | inhibition [6] [%] | MIC [7] [µg/mL] | MIC [8] [µg/mL] | MIC [9] [µg/mL] | MIC [10] [µg/mL] | MIC [11] [µg/mL] | MIC [12] [µg/mL] | MIC [13] [µg/mL] | MIC [14] [µg/mL] | MIC [17] [µg/mL] | other results
CC1COc2c(NCc3ccc(NC(=O)Nc4ccccc4)cc3)c(F)cc3c(=O)c(C(=O)O)cn1c23 (stereo not given) | 73.6 | > 100 | 100 (≈ 199 µM) | > 100 | 100 (≈ 199 µM) | 50 (≈ 99.5 µM) | 50 (≈ 99.5 µM) | 10 (≈ 19.9 µM) | 10 (≈ 19.9 µM) |  | inhibition [1]: 84.1%; inhibition [2]: 65.9%; inhibition [3]: 53.4%; inhibition [4]: 96.4%; inhibition [5]: 85.6%
COC(=O)[C@H]1[C@H]2C[C@@H]3c4[nH]c5cc(OC)ccc5c4CCN3C[C@H]2C[C@@H](OC(=O)c2cc(OC)c(OC)c(OC)c2)[C@@H]1OC |  |  |  |  |  |  |  |  |  |  | inhibition [15]: 32%; inhibition [16]: 81%
NCc1ccc(NC(=O)Nc2ccc(Cl)cc2)cc1 | 20 |  |  |  |  |  |  |  |  |  | 
O=C(Nc1ccccc1)Nc1ccccc1 | 20 |  |  |  |  |  |  |  |  |  | 
O=C(O)c1cn(C2CC2)c2cc(N3CCNCC3)c(F)cc2c1=O [CIPROFLOXACIN] |  | 0.16 (≈ 0.483 µM) | 2.5 (≈ 7.54 µM) | 0.16 (≈ 0.483 µM) | 0.78 (≈ 2.35 µM) | 0.78 (≈ 2.35 µM) | 0.16 (≈ 0.483 µM) | 0.04 (≈ 0.121 µM) | ≤ 0.019 | 0.63 (≈ 1.9 µM) | 
NCCC[C@H](N)C(=O)N[C@@H](Cc1ccccc1)C(=O)N1CCN(c2cc3c(cc2F)c(=O)c(C(=O)O)cn3C2CC2)CC1 |  | > 10 |  | > 10 | 50 (≈ 84.4 µM) | 50 (≈ 84.4 µM) | 50 (≈ 84.4 µM) | 10 (≈ 16.9 µM) | 10 (≈ 16.9 µM) |  | 
O=C(Nc1ccccc1)Nc1ccc(CN2CCN(c3cc4c(cc3F)c(=O)c(C(=O)O)cn4C3CC3)CC2)cc1 |  | 0.63 (≈ 1.13 µM) | 1.25 (≈ 2.25 µM) | 0.31 (≈ 0.558 µM) | 50 (≈ 90 µM) | 50 (≈ 90 µM) | 50 (≈ 90 µM) | 10 (≈ 18 µM) | 5 (≈ 9 µM) | 0.63 (≈ 1.13 µM) | Activity [18]: inactive; Activity [19]: inactive; Activity [20]: inactive
CC1COc2c(N3CCN(C)CC3)c(F)cc3c(=O)c(C(=O)O)cn1c23 (stereo not given) [OFLOXACIN] |  | 0.63 (≈ 1.74 µM) | 2.5 (≈ 6.92 µM) | 0.63 (≈ 1.74 µM) | 6.25 (≈ 17.3 µM) | 6.25 (≈ 17.3 µM) | 1.25 (≈ 3.46 µM) | 0.16 (≈ 0.443 µM) | 0.08 (≈ 0.221 µM) | 1.25 (≈ 3.46 µM) | 
NCCC[C@@H](NC(=O)[C@@H](N)Cc1ccccc1)C(=O)N1CCN(c2cc3c(cc2F)c(=O)c(C(=O)O)cn3C2CC2)CC1 |  | 10 (≈ 16.9 µM) | > 10 | 10 (≈ 16.9 µM) | 50 (≈ 84.4 µM) | 50 (≈ 84.4 µM) | 50 (≈ 84.4 µM) | 10 (≈ 16.9 µM) | 10 (≈ 16.9 µM) | > 10 | 
NCc1ccc(NC(=O)Nc2ccccc2)cc1 | 20 |  |  |  |  |  |  |  |  |  | 
